Compounds with a hit are over-represented: about 2.3% of the library has one in this group of screens.
SUMO1-SIM PPI = SUMO1-SIM interaction modulation; inhibition, % at 20 µM; AID 602429; SUMO1 binding to a labelled peptide, TR-FRET, 1 h; actives 0.33% (n = 360,000); in the data active = inhibition above about 37%
Target sequence (P63165 whole entry, looked up): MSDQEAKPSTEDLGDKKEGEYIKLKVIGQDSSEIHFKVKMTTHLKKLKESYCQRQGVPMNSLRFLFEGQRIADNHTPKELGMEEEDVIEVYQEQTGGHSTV
LMPTP block = LMPTP (human) inhibition; recombinant LMPTP-A, OMFP fluorogenic substrate, fluorescence intensity; inhibition, % at 20 µM; actives 0.22% (n = 360,000); AID 651560;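 active = compounds that cut the enzyme signal by at least half of the control window in the single-dose screen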;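 note: plate controls were DMSO wells with enzyme plus substrate for no effect and substrate without enzyme for full effect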
Target sequence (P24666 whole entry, looked up): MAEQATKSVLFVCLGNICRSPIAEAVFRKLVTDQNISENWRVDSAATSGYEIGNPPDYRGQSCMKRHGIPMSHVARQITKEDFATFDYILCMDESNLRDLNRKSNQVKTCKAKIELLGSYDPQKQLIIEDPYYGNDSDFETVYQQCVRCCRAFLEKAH
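material = LMPTP-A | quantity = 0.625 nM enzyme | reagent = OMFP substrate, 400 µM final | buffer or medium = Bis-Tris pH 6.0, DTT, detergent | detection = endpoint fluorescence intensity from OMFP dephosphorylation | dosing = single 20 µM dose | read-out basis = % inhibition relative to no-enzyme and uninhibited control wells | control set = no-enzyme and uninhibited controls | timing = 50 min at room temperature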
NadD inh = inhibitors of Staphylococcus aureus NadD. AID 602399. actives 0.78% (n = 360,000). inhibition, % at 20 µM. purified NadD enzyme, colorimetric absorbance read-out; in the data active = inhibition above about 26%
DNMT1 inh = DNMT1 (human) enzyme inhibition. P26358. DNMT1 molecular beacon, Hinp1I cleavage, fluorescence. inhibition (reported as % activation of signal), % at 10 µM. actives 0.83% (n = 360,000); in the data active = inhibition above about 50%
STEP inh = inhibitors of human striatal-enriched phosphatase STEP | recombinant STEP, OMFP fluorogenic substrate, fluorescence | inhibition, % at 20 µM | actives 0.25% (n = 360,000);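 active = inhibition at 20 µM, scaled per plate between control wells, above about 37%, limit read from the data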;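 note: 0% = DMSO with enzyme and substrate and 100% = substrate only without enzyme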
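Measure: Control-normalized % inhibition with plate pattern correction | Test system: STEP phosphatase, cell-free reaction | Medium: pH 6.0 Bis-Tris with DTT and Tween 20 | Technique: Fluorescence, 480/540 nm | Times: Reaction 20 min, ambient temperature | Doses: Single compound dose of 20 µM, 1% DMSO final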
Scp-1 inhibitor = inhibitors of human Scp-1 phosphatase. Q9GZU7. AID 493091. Recombinant Scp1, phosphopeptide, malachite green phosphate absorbance. inhibition, % at 20 µM. actives 0.88% (n = 340,000);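 active = inhibition above about 50% at 20 µM, limit read from the data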;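 note: plate controls were DMSO wells with enzyme for no effect and wells lacking enzyme for full effect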
Target sequence (Q9GZU7 76-261 limits assumed): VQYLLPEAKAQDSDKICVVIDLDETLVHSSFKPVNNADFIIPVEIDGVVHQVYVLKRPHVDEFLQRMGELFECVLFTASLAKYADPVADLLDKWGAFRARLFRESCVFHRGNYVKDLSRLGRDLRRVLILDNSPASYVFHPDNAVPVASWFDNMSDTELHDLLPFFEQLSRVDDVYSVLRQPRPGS
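Incubation: 45 min enzyme reaction at room temperature / System: truncated SCP-1 phosphatase (76-261aa) / Reagent: Phospho 17-mer peptide substrate / Buffer or medium: Acidic Tris acetate buffer with magnesium and detergent / Signal: absorbance at 630 nm / Doses: one concentration, 20 µM, with 1.0% DMSO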
NadD conf = confirmation of Staphylococcus aureus NadD inhibitors; AID 624309; shares compounds with NadD inh; inhibition, % at 20 µM; purified S. aureus NadD, colorimetric enzyme assay; actives 13% (n = 2,000); in the data active = inhibition mostly above about 42%, no sharp cut-off; inactive = mostly below about 42%
* hit, by the source's call; · = no result shown.

SMILES	SUMO1-SIM PPI	LMPTP block	NadD inh	DNMT1 inh	STEP inh	Scp-1 inhibitor	NadD conf
N#CC1CC(c2ccccc2)Nc2cc(Cl)ccc2N1 (configuration not stated)	-4.5	3.7	-2.5	-4.0	-2.9	-11.0	·
CCc1nnc(NS(=O)(=O)c2ccc(NC(=S)NC(=O)/C=C/c3ccc(F)cc3)cc2)s1	22.4	1.9	30.7*	-1.9	2.0	-1.7	50.7*
Cc1ccc2sc(NNC(=O)c3cc(=O)c4ccccc4o3)nc2c1C	-4.2	4.6	64.4*	-28.1	4.7	44.2	70.2*
COc1ccc(Cl)cc1NC(=O)NCc1ccc2c(c1)OCO2	2.5	2.0	0.4	-0.9	1.1	-8.3	·
COC(=O)c1ccc(Cn2nnc3c(=O)[nH]c(C4CCCN(S(=O)(=O)c5ccc(C)cc5)C4)nc32)cc1 (configuration not stated)	-0.7	0.3	28.9*	-1.6	-0.9	-6.8	1.5
CC1(C)Cc2c(c(N3CCOCC3)nc3sc4c(NN)ncnc4c23)CS1	0.2	0.5	33.9*	-8.2	2.7	1.4	0.8
Cc1cc2cc(CNC(=O)Nc3ccccc3)ccc2[nH]1	-9.3	4.2	49.2*	-8.0	1.4	-9.4	-4.6
Cc1ccc(Cl)cc1N1CCN(S(=O)(=O)c2ccc3[nH]c(=O)c(=O)[nH]c3c2)CC1	0.4	1.8	37.4*	2.2	1.8	3.4	49.0*
CCOC(=O)C1=C(C)N=c2s/c(=C\c3ccc(OC(C)=O)c(OCC)c3)c(=O)n2C1/C=C/c1ccccc1 (configuration not stated)	0.2	0.6	54.1*	-4.8	0.1	3.2	4.2
O=C(COc1ccccc1Cl)NCc1ccco1	-1.7	-2.0	-0.4	-1.8	-2.1	-7.6	·
Cc1ccc(C)c(N2CCN(C(=O)c3ccc(Cn4c(=S)[nH]c5ccc(N6CCOCC6)cc5c4=O)cc3)CC2)c1	-1.1	-0.3	30.5*	-7.4	1.0	-7.4	-3.4
C/C(=N\Nc1ccc([N+](=O)[O-])cc1[N+](=O)[O-])C(C)C(C)C (configuration not stated)	-24.5	3.1	2.3	8.2	5.4	-9.4	·
CC(=O)CC1c2cc(F)ccc2C=C(c2ccsc2)N1c1ccc(C#Cc2cncn2C)cc1 (configuration not stated)	-0.8	5.9	41.6*	·	·	·	37.7
CCC(C)NC(=O)c1cc2cc3ccc(OC)cc3nc2o1 (configuration not stated)	-27.9	0.8	-10.0	1.9	-1.9	-15.4	·
CCC(C)CN1C(=O)CSCC1(C)C(=O)Nc1ccc2c(c1)OCCO2 (configuration not stated)	0.8	-1.2	·	·	·	·	·
COc1ccc(OC)c(NC(=O)NCCc2cccc(Cl)c2)c1	2.0	-0.4	0.2	-5.6	0.6	-5.5	·
Cc1ccc(-n2ccc(=O)c(C(=O)Nc3ccc(S(=O)(=O)Nc4nccs4)cc3)n2)cc1	-10.5	4.6	17.2	-1.2	0.5	-3.5	·
Cc1csc(=O)n1CC(=O)OCC(=O)Nc1cc([N+](=O)[O-])ccc1Cl	-31.8	0.2	-4.4	2.2	-2.3	1.0	·
O=C(/C=C/c1ccc(F)cc1)NC(=S)NNC(=O)[C@H]1C[C@@H]1c1ccccc1	9.9	-0.1	39.6*	5.3	0.9	-7.9	11.4
CCn1c2ccccc2c2cc(N=C3SC(CC(=O)Nc4ccccc4)C(=O)N3C)ccc21 (configuration not stated)	-0.5	5.1	30.7*	0.2	1.5	-4.3	19.1
CCN1/C(=C2/SC(=S)NC2=O)Sc2ccccc21	5.5	-0.8	-3.3	-0.9	1.0	-1.7	·

Source: PubChem (Sanford-Burnham Center for Chemical Genomics)
